Out of some 120,000 compounds screened, about 20 (0.02%) were called active. The sample as a whole holds a higher share of actives than the screen did. A number with no mark means an inactive call.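 Rule for the calls: active = inhibition above 30.3% in the primary screen of four-compound pools, then above 30% when the compound was retested; inconclusive = passed the primary limit but could not be retested; inactive = the rest.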
Experiment: Candida albicans biofilm persister killing – 4-compound mixtures, primary screen (AID 1242);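 note: compounds exposed to preformed 24 h biofilms for 48 h; 0% = untreated biofilm control and 100% = clotrimazole plus chlorhexidine kill blank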
Conditions: C. albicans biofilm persisters + clotrimazole, fluorescence viability, primary screen in compound mixtures, hits give high values; at 7.6 µM unless noted
How it was run: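 System: C. albicans CAF4-2 wild-type biofilms; Medium: RPMI/MOPS medium, pH 7.0; Reagent: Clotrimazole, 50 µg/mL; Times: biofilm formation 24 h, compound exposure 48 h, 37 °C; Detection: 2-h Alamar Blue fluorescence, 535/590 nm excitation/emission; Evaluation: percent inhibition of biofilm viability.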
CC1Cc2ccccc2N1S(=O)(=O)c1ccc(Cl)nc1 (stereo unspecified) showed an inhibition of 14.3%. Molecule Cc1cc2nc(C(F)(F)F)cc(-c3cccs3)n2n1 has an inhibition of 8.23%. Work on COc1ccc(C(=O)C2CCCN(C(=O)c3cc4nc(C)cc(C)n4n3)C2)cc1F (stereo unspecified) yielded an inhibition of 16.6%. With CCOC(=O)C1(Cc2cccc(OC)c2)CCN(C(C)COC)CC1 (stereo unspecified) the inhibition was 14.5%. Molecule NCC(=O)c1cccc2ccc[n+]([O-])c12 has an inhibition of 12.9%. Molecule N=c1c2c3c(sc2ncn1N)CCCC3 has an inhibition of 20.4%. Molecule CCOC(=O)CN1CCC(c2ccccc2)CC1 has an inhibition of 13.7%. Cc1cc(N)n(-c2ccc(S(=O)(=O)N3CCCC3)cc2[N+](=O)[O-])n1 gave an inhibition of 11.7%. In the case of CC(=O)c1cccc(-n2nnnc2SCC(=O)NNC(=O)C2CCCCC2)c1, the inhibition was 5.73%. C/C(=N/Nc1ccc(Cl)cc1)c1cnnc(-c2ccccc2)n1 showed an inhibition of 7.24%. Work on COc1ccc(Cl)cc1N(CC(=O)N/N=C/c1ccc(OCC(N)=O)cc1)S(C)(=O)=O yielded an inhibition of 20.2%. For S=C(NCCc1ccccc1)N1CCn2cccc2C1c1ccncc1 (stereo unspecified), the inhibition was 11.1%. Molecule COc1ccccc1C(c1nnnn1CC1CCCO1)N1CCN(c2ccccc2)CC1 (stereo unspecified) has an inhibition of 29.3%. With COc1ccc(NC(=O)CSc2nnc(-c3ccccc3F)n2C2CC2)cc1S(N)(=O)=O the inhibition was 7.66%. O=C(Cn1c(N2CCN(C/C=C/c3ccccc3)CC2)nc2ccccc21)c1ccccc1 showed an inhibition of 9.46%. In the case of CCC(C)(C)NC(=O)CN(C(=O)CCC(=O)Nc1cc(C)ccn1)c1ccc2c(c1)OCCO2, the inhibition was 1.7%. In the case of Cc1ccc(OCC(=O)NC(C)c2ccccc2)c([N+](=O)[O-])n1 (stereo unspecified), the inhibition was 8.35%. In the case of CCc1cc2c(=O)c(-c3nc4ccccc4n3C)c(CCCC(=O)O)oc2cc1OC(=O)C(C)(C)C, the inhibition was 14.2%. For COC(=O)Cc1ccc(NC(=S)NCc2ccco2)cc1, the inhibition was 1.39%. For Cc1ccc(Cl)cc1NC(=O)C1CCN(S(C)(=O)=O)CC1, the inhibition was -19.3%. In the case of CSc1nc(C)nc(C2CC2)c1C#N, the inhibition was 26.1%. Molecule CCc1nc2sc(C(=O)O)c(N)c2c2c1CCCC2 has an inhibition of 17.7%. For O=C1Nc2cc(Cl)c(Cl)cc2N(O)N1c1ccccc1Cl, the inhibition was 16.7%. CC1=CC=CC2=N/C(=N\S(=O)(=O)c3ccc(F)cc3F)c3ccccc3CN12 gave an inhibition of 14.1%. Work on NNC(=O)c1cccc(COCC(F)(F)C(F)F)c1 yielded an inhibition of 11.2%. In the case of CC(C)(C)n1nc2c(c1NC(=O)c1cc3ccccc3o1)CSC2, the inhibition was 8.07%. Work on CC(=O)NC(=S)Nc1ccc(NC(=O)c2cccnc2)cc1 yielded an inhibition of 26.7%. CN(c1ccccc1)S(=O)(=O)c1ccc(Cl)c(C(=O)OCC(N)=O)c1 showed an inhibition of 9.93%. Molecule COc1ccc2nc(Nc3nc(-c4ccncc4)cs3)sc2c1 has an inhibition of 12.3%. COCCCNC(=O)Cn1c(=O)n(Cc2ccccc2Cl)c(=O)c2cc(OC)c(OC)cc21 showed an inhibition of 5.13%. For COc1ccc(N=C(C)c2sc3ccccc3c2O)cc1, the inhibition was 24.2%. Cc1ccc(Cl)c(OCC(=O)NN2CCN(C)CC2)c1 showed an inhibition of 16.5%. CC1=C(C)CC(C(=O)NC(C)CCc2ccccc2)C(C(=O)O)C1 (stereo unspecified) showed an inhibition of -32%. Molecule C/C(CCc1ccccc1)=N\NC(=O)c1ccc(CN2CCOCC2)cc1 has an inhibition of 20.4%. For COc1ccc(S(=O)(=O)N(C)CC(=O)N2CCCC2)cc1Cl, the inhibition was 15.4%. For COc1ccc(/C=N/NC(=O)CNC(=O)c2ccc(S(=O)(=O)N3CCCC3)cc2)c(OC)c1, the inhibition was 1.69%. In the case of O=C(Cc1ccc(F)cc1)N/N=C/c1ccc2c(c1)OCO2, the inhibition was -22.6%. For Cc1nnc(Nc2ccccc2F)s1, the inhibition was 16.6%. CCC(=O)c1ccc(N2CCN(C(=O)c3cc([N+](=O)[O-])ccc3F)CC2)c(F)c1 showed an inhibition of -4.84%. Work on Cn1c(SCC(=O)NC2CCCCC2)nnc1-c1ccc(N)cc1 yielded an inhibition of 21.9%. With COc1ccc(C(=O)NCC(=O)N/N=C/c2ccc([N+](=O)[O-])s2)cc1OC the inhibition was 20.6%. Work on C/C(=N/OC(=O)c1c(-c2c(F)cccc2Cl)noc1C)c1cnccn1 yielded an inhibition of 10.3%. In the case of CC(=O)N/C(=C\c1ccc(F)cc1)C(=O)NC(Cc1ccccc1)C(=O)O (stereo unspecified), the inhibition was 14.6%. In the case of N#Cc1c(NCCO)ccc([N+](=O)[O-])c1NCCO, the inhibition was 15.9%. Nn1c(SCc2ccccc2)nnc1C1CCCCC1 showed an inhibition of 25.1%. Cc1ccc(C(=O)O)cc1N1C(=O)CCCC1=O showed an inhibition of 29.3%. Work on O=C(O)CC/C(=N\NC(=O)c1ccc(F)cc1)c1ccc(Br)cc1 yielded an inhibition of 0.26%. O=C1COc2ccc(C(=O)COC(=O)c3cccnc3Cl)cc2N1 gave an inhibition of 3.67%. In the case of Cn1c(=O)c2c(ncn2CC(=O)N/N=C/c2cn[nH]c2-c2ccc(F)cc2)n(C)c1=O, the inhibition was 8.1%. With CCOC(=O)c1c(CN(C)C)n(-c2ccccc2)c2cc(Br)c(O)cc12 the inhibition was 6.02%. O=C(NCCN1CCOCC1)c1ccc2c(c1)N(Cc1ccc(Cl)cc1)CCS2 gave an inhibition of -21.2%. For Cc1cccc(NC(=S)NCCc2ccc(F)cc2)c1C, the inhibition was 13.3%. Cc1ccc(N2C(=O)SC(N(CC(=O)O)c3ccc(C)cc3)C2=O)cc1 (stereo unspecified) showed an inhibition of 30.1%. With COc1cc(OC)c(C(=O)OCC(=O)N2CC(=O)Nc3ccccc32)cc1OC the inhibition was 16%. Molecule Cc1nn(C)c(C)c1CN(C(=O)CCc1nnc(Cc2c[nH]c3ccccc23)o1)C(C)C has an inhibition of 21.1%. In the case of C/C(=N\NC(=O)c1cccnc1)c1ccc(-c2ccccc2)cc1, the inhibition was 11.8%. In the case of Cc1ccc(S(=O)(=O)N(CC(=O)NN=C2CCN(C)CC2)c2ccc(F)cc2)cc1, the inhibition was 12.2%. Molecule CC(CO)(CO)NC(=O)c1ccc(=O)[nH]n1 has an inhibition of 20.4%. NNC(=O)C1CC(O)CN1S(=O)(=O)c1ccc(Cl)cc1 (stereo unspecified) showed an inhibition of -0.83%. Molecule Cc1ccccc1NC(=O)NNC(=O)OC(C)(C)C has an inhibition of 17.1%. For COc1ccc(C(=O)CSc2nnnn2C)c(OC)c1, the inhibition was 0.17%. CC(=O)Nc1ccc(S(=O)(=O)NC2(C(F)(F)F)C(=O)NC(C)=C2C#N)cc1 (stereo unspecified) gave an inhibition of 25.1%. In the case of O=C(Nc1nnc(C2CC2)s1)C1=NN(C2CCS(=O)(=O)C2)C(=O)CC1 (stereo unspecified), the inhibition was 7.46%. COc1cccc(/C=C/C(=O)Nc2ccc3c(c2)OCCO3)c1 gave an inhibition of 21.2%. O=C(CC1CCCCC1)NCc1ccc(F)cc1 showed an inhibition of 14.7%. For Cc1ccc(CN2CCN(Cc3ccc(OCCO)cc3)CC2CCO)o1 (stereo unspecified), the inhibition was 19.8%. For COC(=O)c1cc(C(=O)OCC(=O)Nc2cc(C)on2)cc([N+](=O)[O-])c1, the inhibition was 19.1%. For Cc1nc(=O)c(-c2ccccc2)c(C)n1-c1ccc(Br)cc1, the inhibition was 15.2%. Molecule O=C(CCc1ccccc1)NCCc1cccs1 has an inhibition of 19.8%. Cc1ccc(C(=O)NNc2ncnc3ccccc23)cc1 showed an inhibition of 25.7%. CCOC(=O)C1CCN(c2ncnc3c2c(-c2ccccc2)cn3-c2ccc(C)cc2)CC1 gave an inhibition of 10.1%. For O=C1CC(Cc2ccc(Cl)cc2)C(=O)N1c1cc(Cl)ccn1 (stereo unspecified), the inhibition was 15.9%. Molecule CCc1ccccc1NC(=O)CSc1nnc(CCNC(=O)OC(C)(C)C)o1 has an inhibition of 24.5%. O=C(O)c1cccc(NC(=O)c2cc(-c3cccc(Cl)c3)nc3ccccc23)c1 gave an inhibition of 16.3%. With Cn1cnnc1SCC(=O)Nc1ccc(N2CCOCC2)cc1 the inhibition was 1.33%. COc1c(C)cc(C(=O)C2CCCN(S(=O)(=O)c3c(C)noc3C)C2)cc1C (stereo unspecified) gave an inhibition of 2.3%. Work on COc1cc(N2C(=O)c3ccccc3C2=O)c(Cl)cc1C(=O)OCC(=O)N1CCOCC1 yielded an inhibition of 3.87%. Molecule COc1ccc(CCNC(=O)C(=O)Nc2ccc3nc4n(c(=O)c3c2)CCCCC4)cc1OC has an inhibition of 5.01%. For O=C(O)c1ccc(/C=N/NC(=S)NCc2ccccc2)cc1, the inhibition was 10.6%. With COc1ccc(-c2[nH]ncc2CN(Cc2nccn2C)C(C)C)cc1F the inhibition was 6.59%. Work on Cc1ccc(NC(=O)c2ccccn2)cc1S(=O)(=O)N1CCOCC1 yielded an inhibition of 7.29%. Cc1ccc(NC(=S)N(CCN(C)C)Cc2cccs2)cc1C gave an inhibition of 17.2%. With O=[N+]([O-])c1cccc2ncccc12 the inhibition was 12.4%. Work on COc1cccc(N2C(=O)CC(N3CCc4ccccc4C3)C2=O)c1 (stereo unspecified) yielded an inhibition of 17.8%. With CCOc1cc(NC(=S)NCc2ccco2)c(OCC)cc1NC(=O)c1ccco1 the inhibition was 2.67%. With N/C(=N\OC(=O)c1ccc2c(c1)OCO2)c1ccc(Br)cc1 the inhibition was 8.49%. CC(=O)Cn1ncc(N2CCOCC2)c(Br)c1=O showed an inhibition of -3.05%. With Cn1nnnc1SCC(=O)NNC(=O)c1ccc(Br)cc1 the inhibition was 11.2%. For CCCCN(C(=O)COc1ccc(NC(C)=O)cc1)C1CCS(=O)(=O)C1 (stereo unspecified), the inhibition was 12.9%. Molecule O=C(c1cn2ccccc2n1)N1CCc2c([nH]c3ccccc23)C1c1ccccn1 (stereo unspecified) has an inhibition of 0.31%. For O=c1[nH]c(N2CCN(Cc3ccc4c(c3)OCO4)CC2)nc2c1CCCC2, the inhibition was 6.65%. In the case of CCOC(=O)c1c(-c2cccc(N)c2)cn2ccccc12, the inhibition was 6.08%. For O=C(Nc1ccc2c(c1)C(=O)OC2)Nc1cccc2ccccc12, the inhibition was -1.47%. Work on CC(Oc1ccc(Br)cc1Br)C(=O)NC1CCCC1 (stereo unspecified) yielded an inhibition of 19.2%. Work on COc1ccc(CC(=O)NCC(=O)N/N=C/c2cc(Br)ccc2OC)cc1 yielded an inhibition of 19.3%. In the case of CCOC(=O)/C(C#N)=C/c1ccc(N2CCCCC2)cc1, the inhibition was 16.2%.
